# Results pooled from the literature.
# Protocols differ between the studies behind these lines.
# CDK4 with cyclin D1: Cyclin-dependent kinase 4, with cyclin D1 (CDK4, Homo sapiens, UniProt P11802)
# CHRM2: Muscarinic acetylcholine receptor M2 (CHRM2, Homo sapiens, UniProt P08172)
# AMY2: Pancreatic alpha-amylase (AMY2, Sus scrofa, UniProt P00690)
# CDK4 with cyclin D3: Cyclin-dependent kinase 4, with cyclin D3 (CDK4, Homo sapiens, UniProt P11802)
SMILES,target,read-out,action,method,setting,IC50
Cc1c(N2CCOCC2)oc2c(-c3ccc(Nc4ncc5cc(C(=O)N(C)C)n(C6CCCC6)c5n4)cc3F)cccc2c1=O,CDK4 with cyclin D1,enzyme activity,inhibitor,radiometric,,3.3 µM
Cc1cc(O)c(-c2ccc([C@@H](C)CN(C)C)cc2)c2c1[nH]c(=O)c1sccc12,"Cyclin-dependent kinase 19, with cyclin C (CDK19, Homo sapiens, UniProt Q9BWU1)",enzyme activity,inhibitor,,,> 1 µM
CN(C)C(=O)c1cc2cnc(Nc3cncc(-c4cccc5c(=O)cc(N6CCOCC6)oc45)c3)nc2n1C1CCCC1,CDK4 with cyclin D1,enzyme activity,inhibitor,radiometric,,0.054 µM
CN1CCC(CNc2ccc3ncc(-c4cccc(OC(F)(F)F)c4)n3n2)CC1,CHRM2,cAMP,antagonist,,,5.14 µM
O=c1c(O)c(-c2ccc(O)c(O)c2)oc2c(Br)c(O)c(Br)c(O)c12,AMY2,enzyme activity,inhibitor,,,19.9 µM
CNS(=O)(=O)c1ccc(Nc2ncc3cc(Cl)c(=O)n(C4CCCC4)c3n2)c(C)c1,CDK4 with cyclin D3,enzyme activity,inhibitor,radiometric,,0.022 µM
CN(C)C(=O)c1cc2cnc(Nc3ccc(-c4cccc5c(=O)cc(N6CCNCC6)oc45)cc3)nc2n1C1CCCC1,CDK4 with cyclin D1,enzyme activity,inhibitor,radiometric,,0.29 µM
CNS(=O)(=O)c1ccc(Nc2ncc(C(F)(F)F)c(N3CCCC(C)(O)C3)n2)c(C)c1 (stereo not shown),CDK4 with cyclin D3,enzyme activity,inhibitor,radiometric,,0.71 µM
O=C(CCNC(=O)CNC(=O)CC(c1ccccc1)(c1ccccc1)c1ccccc1)NC[C@H]1CCCN(Cc2ccc(F)cc2)C1,CHRM2,ligand displacement,,radioligand,cell membranes,13.7 µM
CN(C)C(=O)c1cc2cnc(Nc3ccc(-c4cccc5c(=O)cc(N6CCOCC6)oc45)cc3)nc2n1C1CCCC1,CDK4 with cyclin D1,enzyme activity,inhibitor,radiometric,,0.226 µM
O=c1c(O)c(-c2ccc(O)cc2)oc2c(Br)c(O)c(Br)c(O)c12,AMY2,enzyme activity,inhibitor,,,3.71 µM
CNS(=O)(=O)c1ccc(Nc2ncc(C(F)(F)F)c([C@H]3CC[C@](C)(O)CC3)n2)c(C)c1,CDK4 with cyclin D3,enzyme activity,inhibitor,radiometric,,0.247 µM
O=C(CCNC(=O)CNC(=O)CC(c1ccccc1)(c1ccccc1)c1ccccc1)NC[C@@H]1CCCN(Cc2ccc(F)nc2)C1,CHRM2,ligand displacement,,radioligand,cell membranes,> 30 µM
C[C@H]1CN(C(=O)CC#N)[C@]12CCN(c1ncnc3[nH]ccc13)C2,"Organic anion transporter 3 (SLC22A8, Homo sapiens, UniProt Q8TCC7)",transporter uptake,inhibitor,,,6.38 µM
NC/C(=C\F)COc1cccc(Cn2c(=S)[nH]c(=O)c3[nH]cnc32)c1,"Voltage-dependent L-type calcium channel subunit alpha-1C (CACNA1C, Homo sapiens, UniProt Q13936)",ion current,inhibitor,,,> 100 µM
CN(C)C(=O)c1cc2cnc(Nc3ccc(-c4ccc5c(=O)cc(N6CCOCC6)oc5c4)c(F)c3)nc2n1C1CCCC1,CDK4 with cyclin D1,enzyme activity,inhibitor,radiometric,,0.0123 µM
N=C(N)c1ccc(OCCCCCOc2ccc(C(=N)N)cc2)cc1,"Chymotrypsinogen A (Bos taurus, UniProt P00766)",enzyme activity,inhibitor,absorbance,,> 1750 µM
CN1CCN(c2cc(=O)c3ccc(Nc4ncc5cc(C(=O)N(C)C)n(C6CCCC6)c5n4)cc3o2)CC1,CDK4 with cyclin D1,enzyme activity,inhibitor,radiometric,,0.008 µM
Cc1cc(S(=O)(=O)NCCO[C@H]2CC[C@H](CN3CCC(c4ccn5c(N6CCC(=O)NC6=O)cnc5c4)CC3)CC2)ccc1Nc1ncc2cc(Cl)c(=O)n(C3CCCC3)c2n1,CDK4 with cyclin D3,enzyme activity,inhibitor,radiometric,,0.026 µM
